From ChEMBL document CHEMBL1641571, “Karavilagenin C derivatives as antimalarials” (Bioorg Med Chem, 2011) come the findings set out here.

Structures are written as SMILES.

Data set [1] has as its system Plasmodium falciparum. The data set is described as follows: Antimalarial activity against chloroquine-sensitive Plasmodium falciparum 3D7 infected in erythrocytes after 48 hrs by SYBR Green 1-based fluorescence assay. The data set is classed as functional, organism-based. The conditions noted are these: 3D7, 48 h.
The test system of data set [2] is MCF7. The data set is described as follows: Cytotoxicity against human MCF7 cells after 24 hrs by MTT assay. The format is functional, cell-based. As to conditions: MCF7, 24 h. The gist of the method: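 MCF-7 breast cancer cells grown in RPMI 1640 with 10% heat-inactivated horse serum, 2 mM L-glutamine and antibiotics, 5% CO2, 37 °C. 2 × 10^4 cells per well exposed to increasing compound concentrations for 24 h at 37 °C. MTT added (5 mg/mL stock), 4 h, then 10% SDS overnight. OD read at 550 nm (ref 630 nm). IC50 from growth inhibition; mean ± SD, three experiments.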

The nature of data set [3]: Selectivity index, ratio of IC50 for human MCF7 cells to IC50 for chloroquine-sensitive Plasmodium falciparum 3D7. The format is toxicity, cell-based. The conditions noted are these: read-out: Ratio IC50.
A short description of data set [4]: Selectivity index, ratio of IC50 for human MCF7 cells to IC50 for chloroquine-resistant Plasmodium falciparum Dd2. The format is toxicity, cell-based. The conditions noted are these: read-out: Ratio IC50.
Data set [5] relates to Plasmodium falciparum. The data set is described as follows: Antimalarial activity against chloroquine-resistant Plasmodium falciparum Dd2 infected in erythrocytes after 48 hrs by SYBR Green 1-based fluorescence assay. The format is functional, organism-based. The conditions noted are these: Dd2, 48 h.

Turning to `CCC(=O)O[C@H]1CC[C@@H]2C(=C[C@H](OC)[C@@H]3[C@@]2(C)CC[C@]2(C)[C@@H]([C@H](C)C[C@H](C=C(C)C)OC(=O)CC)CC[C@@]32C)C1(C)C` [KARAVOATE D], the IC50 is 1.5 µM in data set [1], over 133 µM in data set [2] and 0.4 µM in data set [5]. Further, the selectivity ratio in data set [3] was over 89; in data set [4], over 350.

On to `CO[C@H]1C=C2[C@@H](CC[C@H](O)C2(C)C)[C@]2(C)CC[C@]3(C)[C@@H]([C@H](C)C[C@@H](O)C=C(C)C)CC[C@@]3(C)[C@H]12` [KARAVELAGENIN C], for which the figures for the IC50 in data set [1], in data set [2] and in data set [5] were 10.4 µM, 16.7 µM and 11.2 µM, respectively. Besides, the selectivity ratio in data set [3] was determined as 1.6; in data set [4], 1.4.

Regarding `CO[C@H]1C=C2[C@@H](CC[C@H](O)C2(C)C)[C@]2(C)CC[C@]3(C)[C@@H]([C@H](C)C[C@H](C=C(C)C)OC(=O)c4ccc(Cl)cc4)CC[C@@]3(C)[C@H]12` [KARAVOATE K], the IC50 in data set [1] is 13.3 µM; in data set [2], over 133 µM; in data set [5] it was 23.3 µM. Also, the selectivity ratio in data set [3] was over 10; in data set [4], over 5.7.

With `COc1ccc(C(=O)O[C@H]2CC[C@@H]3C(=C[C@H](OC)[C@@H]4[C@@]3(C)CC[C@]3(C)[C@@H]([C@H](C)C[C@H](C=C(C)C)OC(=O)c5ccc(OC)cc5)CC[C@@]43C)C2(C)C)cc1` [KARAVOATE N], the figures for the IC50 in data set [1], in data set [2] and in data set [5] were 2.4 µM, over 133 µM and 47.9 µM, respectively. Also, the selectivity ratio in data set [3] is over 55.4; in data set [4], over 2.8.

With `CCC(=O)O[C@@H](C=C(C)C)C[C@@H](C)[C@H]1CC[C@@]2(C)[C@@H]3[C@@H](OC)C=C4[C@@H](CC[C@H](O)C4(C)C)[C@]3(C)CC[C@]12C` [KARAVOATE C], the concentration for half-maximal inhibition (IC50) was determined as 5.1 µM in data set [1], 19.1 µM in data set [2] and 22 µM in data set [5]. Besides, the figures for the selectivity ratio in data set [3] and in data set [4] were 3.7 and 0.9, respectively.

In the case of `CO[C@H]1C=C2[C@@H](CC[C@H](OC(C)=O)C2(C)C)[C@]2(C)CC[C@]3(C)[C@@H]([C@H](C)C[C@H](C=C(C)C)OC(C)=O)CC[C@@]3(C)[C@H]12` [KARAVOATE B], the concentration for half-maximal inhibition (IC50) in data set [1] came to 0.5 µM; in data set [2] it was 68.1 µM; in data set [5], 0.5 µM. Further, the selectivity ratio came to 151 in data set [3] and 126 in data set [4].

`CO[C@H]1C=C2[C@@H](CC[C@H](OC(=O)/C=C/c3ccccc3)C2(C)C)[C@]2(C)CC[C@]3(C)[C@@H]([C@H](C)C[C@H](C=C(C)C)OC(=O)/C=C/c4ccccc4)CC[C@@]3(C)[C@H]12` [KARAVOATE P]: the IC50 in data set [1] is 65.2 µM; in data set [2], over 133 µM; in data set [5] it was 56.6 µM. The selectivity ratio is over 2 in data set [3] and over 2.4 in data set [4].

On to `CO[C@H]1C=C2[C@@H](CC[C@H](O)C2(C)C)[C@]2(C)CC[C@]3(C)[C@@H]([C@H](C)C[C@H](C=C(C)C)OC(=O)c4ccc([N+](=O)[O-])cc4)CC[C@@]3(C)[C@H]12` [KARAVOATE I], for which the IC50 in data set [1] is 2.6 µM; in data set [2] it was over 133 µM; in data set [5], 0.5 µM. The selectivity ratio in data set [3] was over 51.4; in data set [4] it was over 296.

As for `CCCC(=O)O[C@@H](C=C(C)C)C[C@@H](C)[C@H]1CC[C@@]2(C)[C@@H]3[C@@H](OC)C=C4[C@@H](CC[C@H](O)C4(C)C)[C@]3(C)CC[C@]12C` [KARAVOATE E], the IC50 in data set [1] was 3.5 µM; in data set [2], 73.8 µM; in data set [5], 0.6 µM. For the same compound, the figures for the selectivity ratio in data set [3] and in data set [4] were 20.8 and 116, respectively.

`CO[C@H]1C=C2[C@@H](CC[C@H](O)C2(C)C)[C@]2(C)CC[C@]3(C)[C@@H]([C@H](C)C[C@H](C=C(C)C)OC(=O)/C=C/c4ccccc4)CC[C@@]3(C)[C@H]12` [KARAVOATE O]: the IC50 in data set [1] was 6.6 µM; in data set [2], over 133 µM; in data set [5], 26.7 µM. The results for the selectivity ratio in data set [3] and in data set [4] were over 20.3 and over 5, respectively.

With `CO[C@H]1C=C2[C@@H](CC[C@H](OC(=O)c3ccc([N+](=O)[O-])cc3)C2(C)C)[C@]2(C)CC[C@]3(C)[C@@H]([C@H](C)C[C@H](C=C(C)C)OC(=O)c4ccc([N+](=O)[O-])cc4)CC[C@@]3(C)[C@H]12` [KARAVOATE J], the values for the half-maximal inhibitory concentration (IC50) in data set [1], in data set [2] and in data set [5] were 18.6 µM, over 133 µM and 20.7 µM, respectively. Moreover, the selectivity ratio was over 7.2 in data set [3] and over 6.43 in data set [4].

For the compound `CO[C@H]1C=C2[C@@H](CC[C@H](OC(=O)c3ccccc3)C2(C)C)[C@]2(C)CC[C@]3(C)[C@@H]([C@H](C)C[C@H](C=C(C)C)OC(=O)c4ccccc4)CC[C@@]3(C)[C@H]12` [KARAVOATE H], the IC50 in data set [1] was 36.4 µM; in data set [2] it was over 133 µM; in data set [5] it was 30.5 µM. Further, the values for the selectivity ratio in data set [3] and in data set [4] were over 3.7 and over 4.4, respectively.

Take `CO[C@H]1C=C2[C@@H](CC[C@H](O)C2(C)C)[C@]2(C)CC[C@]3(C)[C@@H]([C@H](C)C[C@H](C=C(C)C)OC(C)=O)CC[C@@]3(C)[C@H]12` [KARAVOATE A]: the results for the IC50 in data set [1], in data set [2] and in data set [5] were 6.7 µM, 22.9 µM and 9.2 µM, respectively. For the same compound, the selectivity ratio in data set [3] stood at 3.4; in data set [4], 2.5.

`CO[C@H]1C=C2[C@@H](CC[C@H](O)C2(C)C)[C@]2(C)C[C@@H](O)[C@]3(C)[C@@H]([C@H](C)C[C@@H](O)C=C(C)C)CC[C@@]3(C)[C@H]12` [CUCURBALSAMINOL C]: the concentration for half-maximal inhibition (IC50) in data set [1] amounted to 52.7 µM; in data set [2], 43.3 µM; in data set [5], 67.6 µM. Besides, the figures for the selectivity ratio in data set [3] and in data set [4] were 0.8 and 0.6, respectively.

Consider `COc1ccc(C(=O)O[C@@H](C=C(C)C)C[C@@H](C)[C@H]2CC[C@@]3(C)[C@@H]4[C@@H](OC)C=C5[C@@H](CC[C@H](O)C5(C)C)[C@]4(C)CC[C@]23C)cc1` [KARAVOATE M], for which the IC50 in data set [1] is 1.3 µM; in data set [2], over 133 µM; in data set [5], 0.6 µM. Also, the selectivity ratio in data set [3] was over 43.6; in data set [4], over 215.

Turning to `CCCC(=O)O[C@H]1CC[C@@H]2C(=C[C@H](OC)[C@@H]3[C@@]2(C)CC[C@]2(C)[C@@H]([C@H](C)C[C@H](C=C(C)C)OC(=O)CCC)CC[C@@]32C)C1(C)C` [KARAVOATE F], the IC50 in data set [1] is 6.9 µM; in data set [2], over 133 µM; in data set [5], 8.4 µM. In addition, the selectivity ratio in data set [3] was over 19.4; in data set [4] it was over 15.8.

As for `CO[C@H]1C=C2[C@@H](CC[C@H](OC(=O)c3ccc(Cl)cc3)C2(C)C)[C@]2(C)CC[C@]3(C)[C@@H]([C@H](C)C[C@H](C=C(C)C)OC(=O)c4ccc(Cl)cc4)CC[C@@]3(C)[C@H]12` [KARAVOATE L], the IC50 in data set [1] was 22.5 µM; in data set [2] it was over 133 µM; in data set [5], 66 µM. Further, the figures for the selectivity ratio in data set [3] and in data set [4] were over 5.9 and over 2, respectively.
